# Test system: Escherichia coli
# Test: In vitro minimal inhibitory concentration against Escherichia coli #311 (Ec(B))
# Assay type: functional
# Details: not given
# In short: (§1)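 Agar dilution: two-fold serial drug dilutions in Mueller–Hinton agar; plates inoculated with 1–5 × 10⁴ CFU via Steers multiple inocula replicator; incubated 18 h at 35 °C. MIC = lowest concentration preventing macroscopic growth.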
row,Structure (SMILES),MIC
1,O=C(O)c1cn(C2CC2)c2cc(N3CCNCC3)c(F)cc2c1=O [CIPROFLOXACIN],≤ 0.015 µg/mL
2,O=C(O)c1cn(C2CC2)c2cc(N3CCCNCC3)c(F)cc2c1=O,0.03 µg/mL
3,O=C(O)c1cn(C2CC2)c2cc(N3CCNCC(O)C3)c(F)cc2c1=O (configuration not stated),0.5 µg/mL

# Second part, the molecule after the results:
row,MIC,Structure (SMILES)
1,0.25 µg/mL,O=C(O)c1cn(-c2ccc(F)cc2)c2cc(N3CCNC(CF)C3)c(F)cc2c1=O (configuration not stated)
2,1 µg/mL,CCn1cc(C(=O)O)c(=O)c2cc(F)c(N3CCNC(CO)C3)cc21.Cl (configuration not stated)

# Test system: Escherichia coli
# Test: In vitro minimal inhibitory concentration against Escherichia coli ATCC 25922 (Ec(A))
# Assay type: functional
# Details: not given
# In short: as §1
row,Structure (SMILES),MIC
1,O=C(O)c1cn(C2CC2)c2cc(N3CCNCC3)c(F)cc2c1=O [CIPROFLOXACIN],≤ 0.015 µg/mL
2,O=C(O)c1cn(C2CC2)c2cc(N3CCCNCC3)c(F)cc2c1=O,0.03 µg/mL
3,O=C(O)c1cn(C2CC2)c2cc(N3CCNCC(O)C3)c(F)cc2c1=O (configuration not stated),0.25 µg/mL

# Other lines, results leading:
row,MIC,Structure (SMILES)
1,0.25 µg/mL,O=C(O)c1cn(-c2ccc(F)cc2)c2cc(N3CCNC(CF)C3)c(F)cc2c1=O (configuration not stated)
2,2 µg/mL,CCn1cc(C(=O)O)c(=O)c2cc(F)c(N3CCNC(CO)C3)cc21.Cl (configuration not stated)

# Test system: Enterobacter cloacae
# Test: (§2) In vitro minimal inhibitory concentration against Enterobacter cloacae VGH-84-39 (Et(c))
# Assay type: functional
# Details: not given
# In short: as §1
row,MIC,Structure (SMILES)
1,0.25 µg/mL,O=C(O)c1cn(-c2ccc(F)cc2)c2cc(N3CCNC(CF)C3)c(F)cc2c1=O (configuration not stated)

# Test system: Enterobacter cloacae
# Test: as §2
# Assay type: functional
# Details: not given
row,MIC,Structure (SMILES)
1,0.03 µg/mL,O=C(O)c1cn(C2CC2)c2cc(N3CCCNCC3)c(F)cc2c1=O
2,0.25 µg/mL,O=C(O)c1cn(C2CC2)c2cc(N3CCNCC(O)C3)c(F)cc2c1=O (configuration not stated)
3,1 µg/mL,CCn1cc(C(=O)O)c(=O)c2cc(F)c(N3CCNC(CO)C3)cc21.Cl (configuration not stated)

# Test system: Morganella morganii
# Test: In vitro minimal inhibitory concentration against Morganella morganii CMC-84-39 (Mn)
# Assay type: functional
# Details: not given
# In short: as §1
row,Structure (SMILES),MIC
1,O=C(O)c1cn(C2CC2)c2cc(N3CCNCC3)c(F)cc2c1=O [CIPROFLOXACIN],0.015 µg/mL
2,O=C(O)c1cn(C2CC2)c2cc(N3CCCNCC3)c(F)cc2c1=O,0.03 µg/mL
3,O=C(O)c1cn(C2CC2)c2cc(N3CCNCC(O)C3)c(F)cc2c1=O (configuration not stated),0.12 µg/mL

# The remaining lines, values ahead:
row,MIC,Structure (SMILES)
1,1 µg/mL,O=C(O)c1cn(-c2ccc(F)cc2)c2cc(N3CCNC(CF)C3)c(F)cc2c1=O (configuration not stated)
2,0.5 µg/mL,CCn1cc(C(=O)O)c(=O)c2cc(F)c(N3CCNC(CO)C3)cc21.Cl (configuration not stated)

# Test system: Pseudomonas aeruginosa
# Test: In vitro minimal inhibitory concentration against Pseudomonas aeruginosa 12-4-4 (Pa)
# Assay type: functional
# Details: not given
# In short: as §1
row,Structure (SMILES),MIC
1,O=C(O)c1cn(C2CC2)c2cc(N3CCCNCC3)c(F)cc2c1=O,1 µg/mL
2,O=C(O)c1cn(C2CC2)c2cc(N3CCNCC(O)C3)c(F)cc2c1=O (configuration not stated),2 µg/mL

# Other lines, results leading:
row,MIC,Structure (SMILES)
1,8 µg/mL,O=C(O)c1cn(-c2ccc(F)cc2)c2cc(N3CCNC(CF)C3)c(F)cc2c1=O (configuration not stated)
2,64 µg/mL,CCn1cc(C(=O)O)c(=O)c2cc(F)c(N3CCNC(CO)C3)cc21.Cl (configuration not stated)

# Test system: Staphylococcus aureus
# Test: Median effective dose against female mice infected with Staphylococcus aureus Smith after oral administration
# Assay type: functional
# Details: not given
# In short: (§3)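 CD-1 female mice (20 ± 2 g) infected ip with 0.5 mL standardized bacterial suspension (E. coli #311 in trypticase–soy broth; S. aureus Smith in 5% hog gastric mucin). Dosed 0.5 h post-infection, oral or subcutaneous, 2-fold dose increments in 0.5 mL 0.2% aqueous agar; five mice per dose. 7-day survival pooled from three tests; ED50 by probit analysis, 95% confidence limits.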
row,Structure (SMILES),ED50
1,O=C(O)c1cn(C2CC2)c2cc(N3CCNCC3)c(F)cc2c1=O [CIPROFLOXACIN],3.8 mg/kg

# Test system: Staphylococcus aureus
# Test: Median effective dose against female mice infected with Staphylococcus aureus Smith after subcutaneous administration
# Assay type: functional
# Details: sc
# In short: as §3
row,Structure (SMILES),ED50
1,O=C(O)c1cn(C2CC2)c2cc(N3CCNCC3)c(F)cc2c1=O [CIPROFLOXACIN],0.69 mg/kg

# Test system: Staphylococcus aureus
# Test: In vitro minimal inhibitory concentration against Staphylococcus aureus ATCC 29213 (Sa(B))
# Assay type: functional
# Details: not given
# In short: as §1
row,Structure (SMILES),MIC
1,O=C(O)c1cn(C2CC2)c2cc(N3CCNCC3)c(F)cc2c1=O [CIPROFLOXACIN],1 µg/mL
2,O=C(O)c1cn(C2CC2)c2cc(N3CCCNCC3)c(F)cc2c1=O,2 µg/mL
3,O=C(O)c1cn(C2CC2)c2cc(N3CCNCC(O)C3)c(F)cc2c1=O (configuration not stated),16 µg/mL

# Continued, values first:
row,MIC,Structure (SMILES)
1,0.5 µg/mL,O=C(O)c1cn(-c2ccc(F)cc2)c2cc(N3CCNC(CF)C3)c(F)cc2c1=O (configuration not stated)
2,32 µg/mL,CCn1cc(C(=O)O)c(=O)c2cc(F)c(N3CCNC(CO)C3)cc21.Cl (configuration not stated)

# Test system: Staphylococcus aureus
# Test: In vitro minimal inhibitory concentration against Staphylococcus aureus Smith (MP) (Sa(A))
# Assay type: functional
# Details: not given
# In short: as §1
row,Structure (SMILES),MIC
1,O=C(O)c1cn(C2CC2)c2cc(N3CCNCC3)c(F)cc2c1=O [CIPROFLOXACIN],0.25 µg/mL
2,O=C(O)c1cn(C2CC2)c2cc(N3CCCNCC3)c(F)cc2c1=O,0.25 µg/mL
3,O=C(O)c1cn(C2CC2)c2cc(N3CCNCC(O)C3)c(F)cc2c1=O (configuration not stated),4 µg/mL

# Second part, the molecule after the results:
row,MIC,Structure (SMILES)
1,0.25 µg/mL,O=C(O)c1cn(-c2ccc(F)cc2)c2cc(N3CCNC(CF)C3)c(F)cc2c1=O (configuration not stated)
2,8 µg/mL,CCn1cc(C(=O)O)c(=O)c2cc(F)c(N3CCNC(CO)C3)cc21.Cl (configuration not stated)

# Test system: Enterococcus faecalis
# Test: In vitro minimal inhibitory concentration against Streptococcus faecalis UCI-85 (Sf(U))
# Assay type: functional
# Details: not given
# In short: as §1
row,Structure (SMILES),MIC
1,O=C(O)c1cn(C2CC2)c2cc(N3CCNCC3)c(F)cc2c1=O [CIPROFLOXACIN],1 µg/mL
2,O=C(O)c1cn(C2CC2)c2cc(N3CCCNCC3)c(F)cc2c1=O,2 µg/mL
3,O=C(O)c1cn(C2CC2)c2cc(N3CCNCC(O)C3)c(F)cc2c1=O (configuration not stated),16 µg/mL

# Now from value to molecule:
row,MIC,Structure (SMILES)
1,4 µg/mL,O=C(O)c1cn(-c2ccc(F)cc2)c2cc(N3CCNC(CF)C3)c(F)cc2c1=O (configuration not stated)
2,16 µg/mL,CCn1cc(C(=O)O)c(=O)c2cc(F)c(N3CCNC(CO)C3)cc21.Cl (configuration not stated)

# Test system: Enterococcus faecalis
# Test: In vitro minimal inhibitory concentration Streptococcus faecalis VGH-84 (Sf(V))
# Assay type: functional
# Details: not given
# In short: as §1
row,Structure (SMILES),MIC
1,O=C(O)c1cn(C2CC2)c2cc(N3CCNCC3)c(F)cc2c1=O [CIPROFLOXACIN],1 µg/mL
2,O=C(O)c1cn(C2CC2)c2cc(N3CCCNCC3)c(F)cc2c1=O,1 µg/mL
3,O=C(O)c1cn(C2CC2)c2cc(N3CCNCC(O)C3)c(F)cc2c1=O (configuration not stated),16 µg/mL

# Results, then the molecule that gave them:
row,MIC,Structure (SMILES)
1,4 µg/mL,O=C(O)c1cn(-c2ccc(F)cc2)c2cc(N3CCNC(CF)C3)c(F)cc2c1=O (configuration not stated)
2,16 µg/mL,CCn1cc(C(=O)O)c(=O)c2cc(F)c(N3CCNC(CO)C3)cc21.Cl (configuration not stated)

# Test system: Escherichia coli
# Test: animal or person
# Details: in Mus musculus, po
row,Structure (SMILES),ED50
1,O=C(O)c1cn(C2CC2)c2cc(N3CCNCC3)c(F)cc2c1=O [CIPROFLOXACIN],0.49 mg/kg

# Test system: Escherichia coli
# Test: animal or person
# Details: in Mus musculus, sc
row,Structure (SMILES),ED50
1,O=C(O)c1cn(C2CC2)c2cc(N3CCNCC3)c(F)cc2c1=O [CIPROFLOXACIN],0.07 mg/kg

# Source: ChEMBL document CHEMBL1124927, “Synthesis and structure-activity relationships of new 7-[3-(fluoromethyl)piperazinyl]- and -(fluorohomopiperazinyl)quinolone antibacterials” (1990)
